From publication PMC7218920 (Science translational medicine, 2019)

Columns and labels:
soluble GC = experiment: HEK-293 cells expressing cGMP-sensor alone; assay type: cell-based, human
Procedure, shortened: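 HEK-293 cells carrying the GloSensor cGMP luciferase reporter (pGS-40F), either transiently transfected or as a stable control line, with no NPR1. Luminescence from GloSensor reagent was read in real time after media, SNP (333 μM; a soluble GC activator) or hNPPA, hNPPB or NPPC (10 nM each). The stable line also received SNP and peptide concentration series. Transient time courses were run in triplicate.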

hNPR1 = molecular target: T1, hNPR1 (Homo sapiens, UniProt P16066); experiment: HEK-hNPR1-cGMP-sensor cells, qHTS cell-based assay; conditions: stable cell-line
T1 sequence (P16066 33-1061): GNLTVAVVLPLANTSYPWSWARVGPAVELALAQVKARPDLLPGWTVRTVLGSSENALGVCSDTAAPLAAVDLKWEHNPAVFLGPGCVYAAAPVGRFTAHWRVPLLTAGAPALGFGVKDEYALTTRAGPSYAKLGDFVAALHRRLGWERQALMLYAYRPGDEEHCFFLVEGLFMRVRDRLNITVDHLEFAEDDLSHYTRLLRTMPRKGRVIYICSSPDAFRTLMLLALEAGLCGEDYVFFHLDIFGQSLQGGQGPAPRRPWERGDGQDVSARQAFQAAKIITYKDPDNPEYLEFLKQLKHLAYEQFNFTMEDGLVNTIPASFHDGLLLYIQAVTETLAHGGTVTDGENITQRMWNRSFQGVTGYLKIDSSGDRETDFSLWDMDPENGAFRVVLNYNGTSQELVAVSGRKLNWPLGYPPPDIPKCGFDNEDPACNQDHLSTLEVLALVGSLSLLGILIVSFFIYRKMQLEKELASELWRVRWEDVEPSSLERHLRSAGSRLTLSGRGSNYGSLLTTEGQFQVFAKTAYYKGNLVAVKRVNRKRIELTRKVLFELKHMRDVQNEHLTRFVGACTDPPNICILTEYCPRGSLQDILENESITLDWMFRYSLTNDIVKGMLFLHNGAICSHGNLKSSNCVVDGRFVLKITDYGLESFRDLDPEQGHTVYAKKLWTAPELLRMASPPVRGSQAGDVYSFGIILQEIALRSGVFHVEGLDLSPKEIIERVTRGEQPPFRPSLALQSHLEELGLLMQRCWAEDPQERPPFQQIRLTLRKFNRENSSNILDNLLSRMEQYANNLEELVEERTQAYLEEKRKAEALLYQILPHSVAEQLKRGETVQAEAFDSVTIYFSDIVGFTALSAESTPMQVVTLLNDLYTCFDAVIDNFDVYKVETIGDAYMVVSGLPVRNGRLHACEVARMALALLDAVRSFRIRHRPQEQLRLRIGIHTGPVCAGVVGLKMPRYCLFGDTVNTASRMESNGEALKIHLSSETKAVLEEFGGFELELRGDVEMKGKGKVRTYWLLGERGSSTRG
Procedure, shortened: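 A stable HEK-293 line expressing hNPR1 plus the GloSensor cGMP reporter (pGS-40F) was stimulated with hNPPA, hNPPB or NPPC for time courses (10 nM each) and concentration-response. For qHTS, luminescence was read before and 30 min after agonist addition. Compounds were screened at six log concentrations and confirmed at 8 concentrations. Counter-screens covered luciferase interference, cytotoxicity and SNP-stimulated cGMP-sensor-only cells.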

hNPPB: human natriuretic polypeptide b, NPR1 agonist
response of stable cGMP-reporter cells (soluble GC; stable cGMP-sensor control cell-line): lacked responses | luciferase activity / cGMP in cGMP reporter cells (soluble GC; transient cGMP-sensor, SNP 333 μM, peptides 10 nM): did not increase cGMP | response of hNPR1-cGMP-reporter cells (hNPR1): with appropriate potencies
